Measured values published in ChEMBL document CHEMBL4251737, “Imidazo[2,1-b]benzothiazol Derivatives as Potential Allosteric Inhibitors of the Glucocorticoid Receptor” (ACS Med Chem Lett, 2018).
Values joined by “and” are separate entries in the source; they are usually repeats but may differ in a detail not shown here. Equal values may be shown once. Active and inactive are the calls of the source. The calls are words filed in the database; no cut-off is given here.

How the values were obtained:
[1] = Solubility of the compound in water; assay type: physicochemical; conditions: buffer
HeLa [2] = assay: Cytotoxicity against human HeLa cells after 72 hrs by MTT assay; assay type: cell-based
Method in brief: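 HeLa cells exposed 72 h in complete medium to 0.4, 2, 10, 50 and 250 µM; viability read by MTT. Means ± SE of 3 independent experiments run in triplicate.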

HeLa [3] = assay: Down regulation of GCRalpha expression in human HeLa cells at 0.4 uM after 24 hrs by Taqman-based real-time PCR analysis relative to control; assay type: functional
Method in brief: (§1)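 GCR transcripts quantified in HeLa cells after 24 h treatment at 0.4 and 2 µM. Means ± SD of 3 independent experiments; compared by one-way ANOVA.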

HeLa [4] = assay: Down regulation of GCRalpha expression in human HeLa cells at 2 uM after 24 hrs by Taqman-based real-time PCR analysis relative to control; assay type: functional, cell-based; method in brief: as §1
[5] = target: T1, Glucocorticoid receptor (Homo sapiens) (UniProt P04150); assay: Transrepression of GCR in human HeLa cells assessed as down regulation of GILZ mRNA expression at 0.4 uM after 24 hrs by Taqman-based real-time PCR analysis; assay type: cell-based
T1 sequence (whole entry): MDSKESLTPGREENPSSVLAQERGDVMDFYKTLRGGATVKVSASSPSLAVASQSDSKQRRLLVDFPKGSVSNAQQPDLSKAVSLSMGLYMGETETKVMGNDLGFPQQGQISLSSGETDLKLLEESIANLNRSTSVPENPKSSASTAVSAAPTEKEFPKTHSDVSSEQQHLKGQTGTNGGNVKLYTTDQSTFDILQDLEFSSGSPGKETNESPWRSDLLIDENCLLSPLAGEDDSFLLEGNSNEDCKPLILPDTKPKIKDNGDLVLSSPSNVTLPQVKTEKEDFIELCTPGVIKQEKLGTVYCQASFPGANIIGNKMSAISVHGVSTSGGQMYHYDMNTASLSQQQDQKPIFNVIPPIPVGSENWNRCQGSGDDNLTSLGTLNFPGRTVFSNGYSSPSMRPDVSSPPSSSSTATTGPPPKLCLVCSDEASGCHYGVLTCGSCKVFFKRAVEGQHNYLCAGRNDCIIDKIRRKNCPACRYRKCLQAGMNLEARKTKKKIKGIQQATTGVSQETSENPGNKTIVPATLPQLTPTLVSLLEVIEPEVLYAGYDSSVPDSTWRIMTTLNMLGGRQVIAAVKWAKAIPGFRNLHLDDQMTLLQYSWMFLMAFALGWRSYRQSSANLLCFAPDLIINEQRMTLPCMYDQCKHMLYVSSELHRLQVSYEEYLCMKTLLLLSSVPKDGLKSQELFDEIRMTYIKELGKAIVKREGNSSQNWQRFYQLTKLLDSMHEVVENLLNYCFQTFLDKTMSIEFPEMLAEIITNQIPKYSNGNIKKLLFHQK
Method in brief: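 GILZ expression measured in HeLa cells after 24 h treatment at 0.4 and 2 µM, relative to untreated cells.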

[6] = target: T1, Glucocorticoid receptor (Homo sapiens); assay: Transactivation of GCR (unknown origin) expressed in human fibrosarcoma cells at 0.1 uM after 6 hrs by luciferase reporter gene assay; assay type: cell-based
Method in brief: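 GCR luciferase reporter run with single compound at 0.1 µM to probe agonism; reference agonist DEX at 1 µM.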

[7] = target: T1, Glucocorticoid receptor (Homo sapiens); assay: Transrepression of GCR in human HeLa cells assessed as suppression of DEX-induced GILZ mRNA expression at 0.4 to 2 uM after 24 hrs by Taqman-based real-time PCR analysis; assay type: cell-based
Method in brief: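 HeLa cells treated 24 h with DEX alone (0.1 µM) or DEX plus compound; GILZ transcription measured. RU486 plus DEX served as competitive-antagonist control.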

[8] = target: T1, Glucocorticoid receptor (Homo sapiens); assay: Transrepression of GCR (unknown origin) expressed in human fibrosarcoma cells assessed as inhibition of DEX-induced GCR activation at 0.1 uM after 6 hrs by luciferase reporter gene assay relative to DEX; values are per cent of control
[9] = target: T1, Glucocorticoid receptor (Homo sapiens); assay: Transrepression of GCR (unknown origin) expressed in human fibrosarcoma cells assessed as suppression of TNF-induced NFkappaB activity at 1 uM pretreated for 2 hrs followed by TNF addition after 4 hrs by luciferase reporter gene assay relative to control; assay type: cell-based
Method in brief: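 Cells pretreated 2 h with compound alone, then TNF added and combination treatment continued 4 h; NF-kB luciferase reporter activity measured.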

Row | Structure (SMILES) | EC50 (HeLa [2]) | Activity [5] | Activity [6] | residual activity [8] | further results
1 | Cl.NCc1ccc(-c2cn3c(n2)sc2ccccc23)cc1 |  |  |  |  | solubility [1]: Soluble
2 | N#Cc1ccc(-c2cn3c4c(sc3n2)C(=O)CCC4)cc1 | 16 µM | Active |  |  | Activity (HeLa [3]): Active; Activity (HeLa [4]): inactive
3 | NCc1ccc(-c2cn3c(n2)sc2ccccc23)cc1 [listing 1 of 2 here] |  | Active | inactive |  | Activity [7]: inactive
4 | Cc1ccc(-c2cn3c(n2)sc2ccccc23)cc1 |  |  | inactive | 30% | 
5 | N#Cc1ccc(-c2cn3c4c(sc3n2)CCCC4)cc1 | 1.7 µM | Active | inactive | 18% | Activity [9]: 76%; Activity [7]: inactive
6 | Brc1ccc(-c2cn3c(n2)sc2ccccc23)cc1 |  |  | inactive | 20% | 
7 | NCc1ccc(-c2cn3c(n2)sc2ccccc23)cc1 [listing 2 of 2 here] | 3.6 µM |  |  |  | 
8 | CCn1c2ccccc2n2cc(-c3ccc(C#N)cc3)nc12 |  |  | inactive | 25% | 
9 | O=C(O)c1ccc(-c2cn3c4c(sc3n2)CCCC4)cc1 | 170 µM | Active |  |  | Activity (HeLa [3]): 50%; Activity (HeLa [4]): inactive
10 | OCc1ccc(-c2cn3c(n2)sc2ccccc23)cc1 |  |  | inactive | 34% | 
11 | Cl.NCc1ccc(-c2cn3c4c(sc3n2)CCCC4)cc1 |  |  | inactive | 23% and 35% | solubility [1]: Soluble
12 | COC(=O)c1ccc(-c2cn3c4c(sc3n2)CCCC4)cc1 | 7.7 µM | Active |  |  | Activity (HeLa [3]): Active; Activity (HeLa [4]): inactive
13 | Nc1ccc(-c2cn3c(n2)sc2ccccc23)cc1 |  |  | inactive | 23% | 
